Experimental data of several laboratories.
Compare with care: the assays were run in different laboratories. Values after ≈ are worked out from the molar mass of the structure shown.

SMILES | target or system | test | test system | setting | endpoint | result
CCC(CCCCCCCCCCc1cc(O)cc(O)c1)C(C)C (centres unmarked) | Klebsiella pneumoniae | microbial growth | ATCC29665 | – | IC50 | > 200 µM
COC(=O)c1cc(-c2cccc(NC(=O)Nc3ccc(OC)cc3)c2)on1 | Klebsiella pneumoniae | microbial growth, broth dilution | BAA1705 | – | MIC | > 64 µg/mL
N#CCc1c[nH]c2ccccc12 | Cryptosporidium parvum | parasite growth | HCT-8 | 24 h, intracellular | EC50 | 546 µM
C[C@H]1COc2c(N3CCN(C)CC3)c(F)cc3c(=O)c(C(=O)O)cn1c23 | Klebsiella pneumoniae | microbial growth, broth dilution | BAA1705 | – | MIC | 64 µg/mL (≈ 177 µM)
COc1c2c(cc3c1OCO3)[C@]13C=C[C@H](OC)C[C@@H]1[N@](C2)C[C@H]3OC(=O)c1ccc2ccccc2c1 | A2780 | cell growth or viability, WST-1 | – | – | IC50 | > 10 µM
COC(=O)c1cc(-c2cccc(NC(=S)Nc3cc(C(F)(F)F)cc(C(F)(F)F)c3)c2)on1 | Klebsiella pneumoniae | microbial growth, broth dilution | BAA1705 | – | MIC | > 64 µg/mL
O=C(N/N=C1\C(=O)N(Cc2ccccc2)c2ccc(Cl)cc21)c1cc2ccccc2[nH]1 | HT-29 | cell growth or viability | – | 30 µM | inhibition | 94.3%
N#Cc1c[nH]c2ccccc12 | Cryptosporidium parvum | parasite growth | HCT-8 | 24 h, intracellular | EC50 | 163 µM
CC(C)CCCCCCCCCCCCc1cc(O)cc(O)c1 | Klebsiella pneumoniae | microbial growth | ATCC29665 | – | IC50 | > 200 µM
O=C(N/N=C1\C(=O)N(Cc2ccc(Cl)cc2)c2ccccc21)c1cc2ccccc2[nH]1 | HT-29 | cell growth or viability | – | 30 µM | inhibition | 93.7%
COC(=O)c1cc(-c2cccc(NC(=S)Nc3ccccc3Cl)c2)on1 | Klebsiella pneumoniae | microbial growth, broth dilution | BAA1705 | – | MIC | > 64 µg/mL
Cc1ccc(CN2C(=O)/C(=N\NC(=O)c3cc4ccccc4[nH]3)c3ccccc32)cc1 | HT-29 | cell growth or viability | – | 30 µM | inhibition | 91.1%
CCOC(=O)c1nnn(-c2cccc(NC(=O)Nc3ccc(Cl)c(Cl)c3)c2)c1C | Klebsiella pneumoniae | microbial growth, broth dilution | BAA1705 | – | MIC | > 64 µg/mL
O=C(N/N=C1\C(=O)N(Cc2ccccc2)c2ccc(Br)cc21)c1cc2ccccc2[nH]1 | HT-29 | cell growth or viability | – | 30 µM | inhibition | 94.7%
Cc1cccc(-n2ncc(Cl)c(Cl)c2=O)c1 | NCI-H1650 | cell growth or viability, resazurin | – | 96 h | IC50 | 1.24 µM
N#Cc1ccc(CN2C(=O)/C(=N\NC(=O)c3cc4ccccc4[nH]3)c3ccccc32)cc1 | HT-29 | cell growth or viability | – | 30 µM | inhibition | 81.6%
CC(C)CCCCCCCCCCCCCCc1cc(O)cc(O)c1 | Klebsiella pneumoniae | microbial growth | ATCC29665 | – | IC50 | > 200 µM
O=C(N/N=C1\C(=O)N(Cc2ccccc2)c2ccccc21)c1cc2ccccc2[nH]1 | HT-29 | cell growth or viability | – | – | IC50 | 6.19 µM
COc1ccc(C=CC(=O)c2ccc(-c3ccccc3)cc2)cc1OC | Mycobacterium tuberculosis variant bovis BCG | microbial growth | BCG | 7 days | MIC | 100 µg/mL (≈ 290 µM)
COC(=O)c1cc(-c2cccc(NC(=O)Nc3c(C)cccc3C)c2)on1 | Klebsiella pneumoniae | microbial growth, broth dilution | BAA1705 | – | MIC | > 64 µg/mL
Cc1c(NN=C(C#N)C2=NC(=O)CS2)c(=O)n(-c2ccccc2)n1C | Klebsiella pneumoniae | microbial growth, well diffusion | – | 100000 µg/mL | inhibition zone | 25 mm
COC(=O)c1cc(-c2cccc(NC(=O)Nc3ccc(C)c(Cl)c3)c2)on1 | Klebsiella pneumoniae | microbial growth, broth dilution | BAA1705 | – | MIC | > 64 µg/mL
COc1c2ccoc2cc2oc(=O)ccc12 | RD | cell growth or viability, WST-1 | – | 48 h | IC50 | 31.8 µM
